Laboratory results taken from ChEMBL document CHEMBL4130438, “6,7-Seco-ent-Kauranoids Derived from Oridonin as Potential Anticancer Agents” (J Nat Prod, 2017).
Active and inactive are the calls of the source. No cut-off for these calls is given here.

Tests used:
[1] = tested on: H22; assay: Antitumor activity against […] cells xenografted in ICR mouse assessed as inhibition of tumor volume at 20 mg/kg, iv qd administered for 14 consecutive days measured every 2 days relative to control; format: functional; settings: 14 days
Outline: (§1)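 Male ICR mice, five weeks old, implanted s.c. in the right flank with 1 × 10^6 H22 cells. After 7 days, randomised into groups of eight. Given i.v. once daily for 14 days, 10 or 20 mg/kg in 10% DMF/2% poloxamer/88% saline; negative controls received 0.9% saline i.v., positive control 20 mg/kg oridonin. Body weight and tumour volume (L × W²/2) recorded every 2 days. Tumours excised and weighed at sacrifice; inhibition (%) = (1 − treated/control mean tumour weight) × 100.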

[2] = tested on: MCF7; assay: Induction of apoptosis in human MCF7 cells assessed as increase in Bax expression level after 48 hrs by Western blot analysis; format: functional, cell-based
[3] = tested on: MCF7; assay: Cell cycle arrest in human MCF7 cells assessed as accumulation at S phase at 2 uM after 48 hrs by propidium iodide staining based flow cytometry (reference value: 17.01%); format: functional
[4] = tested on: MCF7; assay: Cell cycle arrest in human MCF7 cells assessed as accumulation at G1 phase at 2 uM after 48 hrs by propidium iodide staining based flow cytometry (reference value: 70.27%); format: functional
[5] = tested on: MCF7; assay: Cell cycle arrest in human MCF7 cells assessed as accumulation at G2/M phase after 48 hrs by propidium iodide staining based flow cytometry; format: functional
[6] = tested on: MCF7; assay: Cell cycle arrest in human MCF7 cells assessed as accumulation at S phase at 0.25 uM after 48 hrs by propidium iodide staining based flow cytometry (reference value: 17.01%); format: functional
[7] = organism: Homo sapiens; assay: Antiproliferative activity against human KB/CP4 cells after 48 hrs by MTT assay; format: functional, cell-based
[8] = tested on: MCF7; assay: Induction of apoptosis in human MCF7 cells assessed as decrease in p53 expression level after 48 hrs by Western blot analysis; format: functional, cell-based
Outline: (§2)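 MCF-7 cells treated 48 h with 0, 0.5, 1.0, 2.0 or 4.0 μM, then lysed on ice. 20 μg protein per lane run on 8–12% SDS-PAGE and transferred to PVDF. Probed overnight at 4 °C for caspase-3, pro-caspase-3, Bax, Bcl-2, p-ERK and p53, with fluorescent secondary antibodies. Densities normalised to β-actin; three independent experiments.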

[9] = tested on: MCF7; assay: Induction of apoptosis in human MCF7 cells assessed as increase in caspase 3 expression level after 48 hrs by Western blot analysis; format: functional, cell-based
[10] = tested on: MCF7; assay: Cell cycle arrest in human MCF7 cells assessed as accumulation at G1 phase at 0.25 uM after 48 hrs by propidium iodide staining based flow cytometry (reference value: 70.27%); format: functional
[11] = tested on: MCF7; assay: Cell cycle arrest in human MCF7 cells assessed as accumulation at G2/M phase at 2 uM after 48 hrs by propidium iodide staining based flow cytometry (reference value: 12.72%); format: functional
[12] = tested on: MCF7; assay: Induction of apoptosis in human MCF7 cells assessed as increase in ERK phosphorylation after 48 hrs by Western blot analysis; format: functional, cell-based
[13] = tested on: MCF7; assay: Induction of apoptosis in human MCF7 cells after 24 hrs by Annexin-V FITC/propidium iodide staining based flow cytometry; format: functional, cell-based
[14] = tested on: MCF7; assay: Induction of apoptosis in human MCF7 cells assessed as necrotic cells at 2 uM after 24 hrs by Annexin-V FITC/propidium iodide staining based flow cytometry (reference value: 0.610%); format: functional
[15] = tested on: MCF7; assay: Induction of apoptosis in human MCF7 cells assessed as viable cells at 2 uM after 24 hrs by Annexin-V FITC/propidium iodide staining based flow cytometry (reference value: 97.5%); format: functional; settings: MCF7, 24 h, read-out: Activity
[16] = tested on: MCF7; assay: Induction of apoptosis in human MCF7 cells assessed as viable cells at 0.50 uM after 24 hrs by Annexin-V FITC/propidium iodide staining based flow cytometry (reference value: 97.5%); format: functional; settings: MCF7, 24 h, read-out: Activity
[17] = tested on: MCF7; assay: Induction of apoptosis in human MCF7 cells assessed as late apoptotic cells at 0.50 uM after 24 hrs by Annexin-V FITC/propidium iodide staining based flow cytometry (reference value: 0.290%); format: functional
[18] = tested on: K562; assay: Antiproliferative activity against human K562 cells after 72 hrs by MTT assay; format: functional, cell-based; settings: K562, 72 h
Outline: (§3)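 Cells pre-incubated 24 h at 37 °C, 5% CO2 in 96-well plates, then exposed to a range of compound concentrations (DMSO ≤0.25%) for 72 h. Viable cells read by MTT colour at 570 nm. Performed in quadruplicate, repeated three times. IC50 reported as means ± SD, n = 3.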

[19] = tested on: Bel-7402; assay: Antiproliferative activity against human Bel7402 cells after 72 hrs by MTT assay; format: functional, cell-based; settings: Bel-7402, 72 h; outline: as §3
[20] = tested on: MCF7; assay: Inhibition of colony formation in human MCF7 cells up to 600 nM incubated for 24 hrs followed by removal of media measured after 10 days by crystal violet staining based microscopy; format: functional, cell-based
Outline: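 300 MCF-7 cells per well plated and incubated overnight, then exposed for 24 h to graded concentrations in DMSO (DMSO-only control). Medium removed and cells grown 10 days. Fixed in methanol 15 min, stained with 0.1% crystal violet 15 min; colonies of >50 cells counted. At least three independent experiments.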

[21] = tested on: MCF7; assay: Induction of apoptosis in human MCF7 cells assessed as early apoptotic cells at 0.50 uM after 24 hrs by Annexin-V FITC/propidium iodide staining based flow cytometry (reference value: 1.60%); format: functional
[22] = tested on: MCF7; assay: Induction of apoptosis in human MCF7 cells assessed as decrease in mitochondrial membrane potential measured after 36 hrs by JC-1 staining based fluorescence microscopy; format: functional, cell-based
Outline: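 MCF-7 cells treated 36 h across a range of concentrations, then loaded with 10 μg/mL JC-1 for 30 min at 37 °C and washed in PBS. Monomer fluorescence read at ex 490/em 535 nm and aggregate fluorescence at ex 525/em 600 nm, by plate reader or fluorescence microscopy. Run in triplicate.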

[23] = tested on: KB 3-1; assay: Antiproliferative activity against human KB-3-1 cells after 48 hrs by MTT assay; format: functional, cell-based
[24] = tested on: MCF7; assay: Antiproliferative activity against human MCF7 cells after 72 hrs by MTT assay; format: functional, cell-based; settings: MCF7, 72 h; outline: as §3
[25] = tested on: MCF7; assay: Cell cycle arrest in human MCF7 cells assessed as accumulation at G1 phase at 0.50 uM after 48 hrs by propidium iodide staining based flow cytometry (reference value: 70.27%); format: functional
[26] = tested on: Mus musculus; assay: Toxicity in ICR mouse xenografted with […] cells assessed as effect on body weight loss at 10 to 20 mg/kg, iv qd administered for 14 consecutive days; format: organism-based; settings: in vivo; outline: as §1
[27] = tested on: MCF7; assay: Induction of apoptosis in human MCF7 cells assessed as early apoptotic cells at 0.25 uM after 24 hrs by Annexin-V FITC/propidium iodide staining based flow cytometry (reference value: 1.60%); format: functional
[28] = tested on: MCF7; assay: Induction of apoptosis in human MCF7 cells assessed as necrotic cells at 1 uM after 24 hrs by Annexin-V FITC/propidium iodide staining based flow cytometry (reference value: 0.610%); format: functional
[29] = tested on: MCF7; assay: Induction of apoptosis in human MCF7 cells assessed as early apoptotic cells at 2 uM after 24 hrs by Annexin-V FITC/propidium iodide staining based flow cytometry (reference value: 1.60%); format: functional
[30] = tested on: MCF7; assay: Induction of apoptosis in human MCF7 cells assessed as decrease in Bcl2 expression level after 48 hrs by Western blot analysis; format: functional, cell-based; outline: as §2

C=C1C(=O)[C@@]23C(=O)OC[C@]4(C=CCC(C)(C)[C@H]4C=O)[C@@H]2CC[C@@H]1[C@H]3OC(=O)c1ccc(F)cc1
inhibition in vivo at 20 mg/kg [1]: 52.5% | Activity [2]: Dose-dependent effect | Activity [3]: 17.71% | Activity [4]: 57.49% | Activity [5]: Dose-dependent effect | Activity [6]: 18.3% | Activity [7]: Active | Activity [8]: Dose-dependent effect | Activity [9]: Dose-dependent effect | Activity [10]: 67.64% | Activity [11]: 24.8% | Activity [12]: Dose-dependent effect | Activity [13]: Dose-dependent effect | Activity [14]: 2.74% | viability at 2 µM [15]: 58.6% | viability at 0.5 µM [16]: 81.7% | Activity [17]: 7.68% | IC50 [18]: 690 nM | IC50 [19]: 1800 nM | inhibition [20]: Active | Activity [21]: 9.75% | Activity [22]: Dose-dependent effect | Activity [23]: Active | IC50 [24]: 680 nM | Activity [25]: 64.82% | Activity [26]: Non-Toxic | Activity [27]: 6.67% | Activity [28]: 1.93% | Activity [29]: 14% | Activity [30]: Dose-dependent effect
